According to publication PMC10147382 (ACS chemical neuroscience, 2022):
Like-named read-outs stand apart in the source and are kept apart here.

Experiments:
5-HT1D receptor = 5-HT1D receptor (Homo sapiens, UniProt P28221); test: 5-HTome G protein activation BRET screen; format: cell-based; conditions: 5-HTome screen
Summary of the method: (§1)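 Human 5-HT receptors (12 in the panel) are tested by G protein-dissociation BRET2. Cells are reverse-transfected about 48 h before assay with receptor:Gα-Rluc8:Beta:GFP2-γ (TRUPATH) at 1:1:1:1 and plated in 1% dFBS. Drug is added in HBSS/20 mM HEPES pH 7.4 with 0.3% BSA and 0.03% ascorbic acid, then incubated 60 min at 37°C. Coelenterazine 400a is 5 uM final. The 510/400 ratio is normalized to % positive control, with EC50/Emax from log(agonist) vs response. Three independent experiments in triplicate.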

mice [1] = test: Novelty suppressed feeding; format: in vivo, mouse; conditions: 7 days post-drug administration; 10mg/kg
humans = conditions: cited from earlier work
mice [2] = test: Head twitch response; format: in vivo, mouse
5-HT2C receptor [3] = target: T1, 5-HT2C receptor (Homo sapiens, UniProt P28335); test: Calcium flux assay; format: cell-based; conditions: relative to 5-HT
T1 sequence (P28335 33-458): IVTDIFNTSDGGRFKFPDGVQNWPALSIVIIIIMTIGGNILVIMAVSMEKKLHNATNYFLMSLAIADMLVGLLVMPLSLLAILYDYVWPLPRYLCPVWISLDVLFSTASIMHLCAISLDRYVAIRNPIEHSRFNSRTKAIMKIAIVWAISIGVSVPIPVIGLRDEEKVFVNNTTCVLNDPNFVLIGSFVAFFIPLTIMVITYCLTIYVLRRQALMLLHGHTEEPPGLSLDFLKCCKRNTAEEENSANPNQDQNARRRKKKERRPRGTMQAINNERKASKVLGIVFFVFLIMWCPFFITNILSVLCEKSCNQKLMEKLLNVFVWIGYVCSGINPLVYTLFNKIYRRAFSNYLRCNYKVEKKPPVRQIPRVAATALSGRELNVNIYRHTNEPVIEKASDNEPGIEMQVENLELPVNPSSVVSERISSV
Summary of the method: (§2)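 Flp-In 293 T-Rex cells stably carry tetracycline-inducible human 5-HT2A or 5-HT2C. Expression is induced with tetracycline (2 ug/mL) the day before, with about 7,500 cells/well in 1% dialyzed FBS. Cells are loaded with Fluo-4 Direct for 1 h at 37°C in HBSS/20 mM HEPES pH 7.4 with 2.5 mM probenecid, then held 15 min at RT. Fluorescence is read 10 s baseline, then 5-10 min after drug. Peak fold-over-basal or AUC is normalized to % 5-HT, with EC50/Emax from nonlinear regression.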

mice [4] = test: Open field test; format: in vivo, mouse; conditions: for effect on general locomotion: s.c.
[5] = system: auxilin knockout (KO) mice; test: Auxilin KO Parkinson's model, balance beam; format: in vivo, mouse; conditions: 10 mg/kg i.p., 15 to 30 minutes after treatment
Summary of the method: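 Auxilin KO and WT mice aged 9-12 months, sex balanced, n=5-7/group. Vehicle is 0.85% saline i.p. at 10 ml/kg. Test compound is 10 mg/kg i.p. in 0.85% saline with 2 molar equivalents of glacial acetic acid, at 10 ml/kg. Baseline testing is done one week before treatment and repeated 15-30 min post-dose. Balance beam: mice walk a raised narrow beam to a safety box, scored as average crossing time and crossings per minute. Mean ± S.E.M.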

mice [6] = test: Elevated plus maze; format: in vivo, mouse; conditions: 30 minutes and 4 hours post single s.c. injection
Summary of the method: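 Elevated plus maze in mice given a single subcutaneous injection of test compound or a reference psychedelic. Time in open vs closed arms and arm entries are scored at 30 min and 4 h post-injection. n=10/group, mean ± S.E.M. Analysis is two-way ANOVA with Dunnett's post hoc test.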

5-HT1e receptor = 5-HT1e receptor (Homo sapiens, UniProt P28566); test: 5-HTome G protein activation BRET screen; format: cell-based; conditions: 5-HTome screen
Summary of the method: as §1

5-HT1B receptor = 5-HT1B receptor (Homo sapiens, UniProt P28222); test: 5-HTome G protein activation BRET screen; format: cell-based; conditions: 5-HTome screen
Summary of the method: as §1

5-HT2A receptor [7] = target: T2, 5-HT2A receptor (Homo sapiens, UniProt P28223); test: G protein; format: cell-based
rats = conditions: 10 mg/kg, s.c. or i.p. ref 12, 13; cited from earlier work
5-HT1F receptor = 5-HT1F receptor (Homo sapiens, UniProt P30939); test: 5-HTome G protein activation BRET screen; format: cell-based; conditions: 5-HTome screen
Summary of the method: as §1

rabbits = conditions: cited from earlier work
5-HT2A receptor [8] = target: T2, 5-HT2A receptor; test: Radioligand displacement assay; format: binding; conditions: standard radioligand 125I-DOI
cats = conditions: 10 mg/kg, s.c., versus (R)-DOM 0.5 mg/kg; cited from earlier work
patients = conditions: cited from earlier work
5-HT2C receptor [9] = target: T1, 5-HT2C receptor; test: G protein; format: cell-based
5-HT2A receptor [10] = target: T2, 5-HT2A receptor; test: Calcium flux assay; format: cell-based
Summary of the method: as §2

5-HT2B receptor = 5-HT2B receptor (Homo sapiens, UniProt P41595); test: G protein; format: cell-based
5-HT1A receptor = 5-HT1A receptor (Homo sapiens, UniProt P08908); test: 5-HTome G protein activation BRET screen; format: cell-based; conditions: 5-HTome screen
Summary of the method: as §1

[11] = system: auxilin knockout (KO) mice; test: Auxilin KO Parkinson's model, hind limb clasping; format: in vivo, mouse; conditions: 10 mg/kg i.p., 15 to 30 minutes after treatment
Summary of the method: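 Auxilin KO and WT mice aged 9-12 months, sex balanced, n=5-7/group, treated i.p. with vehicle (0.85% saline) or test compound at 10 mg/kg in saline with 2 molar equivalents of acetic acid, at 10 ml/kg. Testing is done one week pre-treatment and 15-30 min post-dose. Mice are held by the tail base and lowered for 30 s. Clasping is scored 0 (none), 1 (one limb) or 2 (both limbs), and total clasping duration is recorded. Kruskal-Wallis with Dunn's post hoc test.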

[12] = read-out: EC50 (Gq), Gq dissociation BRET

5-HT2B receptor, sequence (P41595 whole entry): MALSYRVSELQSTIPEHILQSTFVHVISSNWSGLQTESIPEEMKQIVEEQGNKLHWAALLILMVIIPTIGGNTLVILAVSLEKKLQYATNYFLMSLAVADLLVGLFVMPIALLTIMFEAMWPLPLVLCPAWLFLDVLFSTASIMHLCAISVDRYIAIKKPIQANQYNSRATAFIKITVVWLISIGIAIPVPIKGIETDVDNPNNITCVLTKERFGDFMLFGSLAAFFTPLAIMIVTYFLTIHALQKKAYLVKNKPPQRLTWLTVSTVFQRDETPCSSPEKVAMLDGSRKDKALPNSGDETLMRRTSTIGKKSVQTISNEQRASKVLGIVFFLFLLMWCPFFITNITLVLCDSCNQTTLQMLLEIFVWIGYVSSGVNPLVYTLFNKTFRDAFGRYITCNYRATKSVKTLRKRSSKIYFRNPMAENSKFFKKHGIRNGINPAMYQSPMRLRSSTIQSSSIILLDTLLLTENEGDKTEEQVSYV
T2 sequence (P28223 whole entry): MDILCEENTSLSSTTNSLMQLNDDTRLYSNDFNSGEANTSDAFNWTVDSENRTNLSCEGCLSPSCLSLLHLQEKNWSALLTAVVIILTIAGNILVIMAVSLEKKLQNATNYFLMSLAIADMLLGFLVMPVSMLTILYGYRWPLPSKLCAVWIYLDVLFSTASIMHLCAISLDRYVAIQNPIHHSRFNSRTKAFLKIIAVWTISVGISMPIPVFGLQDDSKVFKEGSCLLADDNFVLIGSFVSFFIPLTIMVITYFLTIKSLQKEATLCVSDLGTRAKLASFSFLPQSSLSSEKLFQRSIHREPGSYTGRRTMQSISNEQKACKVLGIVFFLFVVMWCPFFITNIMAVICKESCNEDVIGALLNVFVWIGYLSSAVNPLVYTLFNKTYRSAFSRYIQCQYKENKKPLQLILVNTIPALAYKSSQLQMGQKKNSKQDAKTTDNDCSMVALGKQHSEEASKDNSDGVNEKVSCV
5-HT1D receptor, sequence (P28221 whole entry): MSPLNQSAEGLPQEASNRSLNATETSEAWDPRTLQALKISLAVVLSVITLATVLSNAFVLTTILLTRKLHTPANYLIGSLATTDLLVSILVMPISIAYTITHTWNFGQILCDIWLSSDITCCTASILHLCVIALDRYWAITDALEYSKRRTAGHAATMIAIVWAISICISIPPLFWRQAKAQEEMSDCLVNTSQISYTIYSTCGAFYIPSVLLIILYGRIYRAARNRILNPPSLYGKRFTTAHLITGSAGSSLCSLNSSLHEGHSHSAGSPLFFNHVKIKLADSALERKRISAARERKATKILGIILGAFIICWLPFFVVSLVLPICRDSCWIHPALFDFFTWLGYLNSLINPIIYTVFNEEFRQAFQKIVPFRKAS
5-HT1B receptor, sequence (P28222 whole entry): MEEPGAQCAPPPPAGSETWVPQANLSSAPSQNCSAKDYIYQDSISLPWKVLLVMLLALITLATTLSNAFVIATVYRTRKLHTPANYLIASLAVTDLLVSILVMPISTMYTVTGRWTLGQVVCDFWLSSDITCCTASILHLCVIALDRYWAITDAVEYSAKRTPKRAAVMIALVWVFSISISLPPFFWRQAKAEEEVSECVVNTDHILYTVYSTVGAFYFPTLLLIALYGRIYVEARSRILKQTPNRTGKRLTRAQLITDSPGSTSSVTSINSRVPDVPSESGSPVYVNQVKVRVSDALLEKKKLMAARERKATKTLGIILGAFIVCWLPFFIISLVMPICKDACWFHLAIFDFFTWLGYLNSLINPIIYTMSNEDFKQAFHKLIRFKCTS
5-HT1e receptor, sequence (P28566 whole entry): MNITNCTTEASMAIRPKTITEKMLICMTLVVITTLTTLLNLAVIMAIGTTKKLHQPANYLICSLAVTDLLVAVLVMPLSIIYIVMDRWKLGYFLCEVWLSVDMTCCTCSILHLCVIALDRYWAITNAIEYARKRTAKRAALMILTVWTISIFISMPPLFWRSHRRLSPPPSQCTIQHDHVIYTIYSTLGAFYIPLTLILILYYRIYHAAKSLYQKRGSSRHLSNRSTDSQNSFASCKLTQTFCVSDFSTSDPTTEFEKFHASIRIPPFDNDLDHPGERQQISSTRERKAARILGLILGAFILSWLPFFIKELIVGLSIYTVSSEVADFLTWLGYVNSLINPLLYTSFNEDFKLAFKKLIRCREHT
5-HT1F receptor, sequence (P30939 whole entry): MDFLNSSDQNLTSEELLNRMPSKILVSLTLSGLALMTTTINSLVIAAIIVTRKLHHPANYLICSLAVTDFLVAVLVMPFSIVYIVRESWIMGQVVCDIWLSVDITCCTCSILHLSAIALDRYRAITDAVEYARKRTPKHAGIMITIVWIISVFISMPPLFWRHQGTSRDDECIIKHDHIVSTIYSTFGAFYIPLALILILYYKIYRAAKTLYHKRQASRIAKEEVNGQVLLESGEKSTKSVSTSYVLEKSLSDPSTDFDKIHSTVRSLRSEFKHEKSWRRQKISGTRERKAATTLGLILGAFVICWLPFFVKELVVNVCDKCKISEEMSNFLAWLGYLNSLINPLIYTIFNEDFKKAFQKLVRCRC
5-HT1A receptor, sequence (P08908 whole entry): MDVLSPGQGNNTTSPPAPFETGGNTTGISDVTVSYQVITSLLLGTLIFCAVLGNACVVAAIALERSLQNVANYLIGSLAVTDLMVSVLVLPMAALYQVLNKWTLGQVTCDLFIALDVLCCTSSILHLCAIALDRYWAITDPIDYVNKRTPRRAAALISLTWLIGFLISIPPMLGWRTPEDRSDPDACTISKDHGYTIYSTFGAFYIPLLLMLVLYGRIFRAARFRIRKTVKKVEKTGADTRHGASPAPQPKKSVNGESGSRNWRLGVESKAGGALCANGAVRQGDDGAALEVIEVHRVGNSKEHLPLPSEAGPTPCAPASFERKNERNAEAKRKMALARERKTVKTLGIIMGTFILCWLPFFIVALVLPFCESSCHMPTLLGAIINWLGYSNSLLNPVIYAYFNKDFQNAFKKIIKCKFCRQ

CC[C@@H](N)Cc1cc(OC)c(C)cc1OC [(R)-Ariadne]
EC50 (5-HT1D receptor): 300 to 600 nM
latency to bite food pellets (mice [1]): dose-dependent trend toward reducing latency to bite
hallucinogenic / psychoactive effect (humans; 25 mg p.o. ref 6): no hallucinogenic effect but a mild threshold psychoactive effect
psychedelic effects (humans; 100-300 mg, geriatric senile subjects ref 38): no psychedelics effects
hallucinogenic effects (humans; up to 270 mg, healthy subjects ref 14): No hallucinations or perceptual alterations were observed
hallucinogenic effects (humans; up to (and beyond) 100 mg per day, route not specified ref 8): no hallucinations
hallucinogenic effects (humans; up to (and beyond) 100 mg per day, route not specified ref 8, listed as BL-3912A): lack of hallucinogenic effects
HTR after pretreatment with 5-HT2A antagonist MDL100,907 (volinanserin) (mice [2]; MDL100907 0.01 and 0.032 mg/kg ip 15 min prior): completely inhibited
dose of peak (maximum) HTR (mice [2]; s.c.): 10 mg/kg
Emax (calcium flux) (5-HT2C receptor [3]): 60%
effect on general locomotion (mice [4]; 10 mg/kg): minor sedative effect
effect on general locomotion (mice [4]; 30 mg/kg): marked sedation
time in the center of the arena (mice [4]; mouse, in vivo): trend for spending less time in the center of the arena
number of balance beam runs, Aux-KO mice post-treatment [5]: significantly higher and comparable to WT mice
effect on open arm entries and time (mice [6]): acute anxiogenic-like effect
EC50 (5-HT1e receptor): 300 to 600 nM
EC50 (5-HT1B receptor): 4 µM
EC50 (5-HT2A receptor [7]; 5-HTome screen): < 1000 nM
Emax (5-HT2A receptor [7]; 5-HTome screen): > 70%
EC50 (5-HT2A receptor [7]; [12]): 149 nM
avoidance behavior (rats): improved avoidance behavior
EC50 (5-HT1F receptor): 300 to 600 nM
shift in potency between (R)-DOM and (R)-Ariadne (rabbits): 25 fold
Ki (5-HT2A receptor [8]): 53 nM
DOM-like effects (cats): nearly no DOM-like effects
effect in geriatric senile subjects (patients; 50 mg per day ref 8): Improvement in alertness, mobility and sociability
effect in subjects with Parkinson's disease (patients; 100 mg per day ref 8): nearly complete remission of symptoms
effect in patients with schizophrenia and bipolar disorder (patients; 50-100 mg per day ref 8): rapid remission of psychotic symptoms
EC50 (5-HT2C receptor [9]; 5-HTome screen): < 1000 nM
Emax (5-HT2C receptor [9]; 5-HTome screen): > 70%
EC50 (5-HT2C receptor [9]; [12]): 249 nM
EC50 (5-HT2A receptor [10]; read-out: EC50 (calcium flux)): 30 nM
Emax (calcium flux) (5-HT2A receptor [10]; relative to 5-HT): 96%
EC50 (5-HT2B receptor; 5-HTome screen): < 1000 nM
Emax (5-HT2B receptor; 5-HTome screen): > 70%
EC50 (5-HT2B receptor; [12]): 739 nM
EC50 (5-HT1A receptor): 300 to 600 nM
clasping duration, Aux-KO mice [11]: down to zero
clasping score, Aux-KO mice [11]: down to zero
